In ChEMBL document CHEMBL4145461, “Novel non-sulfonamide 5-HT6 receptor partial inverse agonist in a group of imidazo[4,5-b]pyridines with cognition enhancing properties” (Eur J Med Chem, 2018):

Key:
[1] = biological target: D(2) dopamine receptor (Homo sapiens, UniProt P14416); assay: Displacement of [3H]-Raclopride from human dopamine D2L receptor expressed in HEK293 cell membranes after 1 hr by microbeta counting method
Outline: (§1)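 HEK293 (5-HT1A, 5-HT6, 5-HT7b, D2L) or CHO-K1 (5-HT2A) membranes, all Tris–HCl with 4 mM MgCl2 plus receptor-specific EDTA/pargyline/ascorbate (D2L adds NaCl, KCl, CaCl2). Nonspecific binding: 10 μM 5-HT (5-HT1A, 5-HT7), chlorpromazine (5-HT2A), methiothepine (5-HT6), haloperidol (D2L). Triplicate, 7–8 concentrations (10⁻¹¹–10⁻⁴ M), filtration; Ki via Cheng–Prusoff, mean of three experiments. Incubation 1 h 37 °C; 5-HT1A 1 h and 5-HT2A 1.5 h, room temperature.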

[2] = biological target: T1, Muscarinic acetylcholine receptor M1 (Homo sapiens) (UniProt P11229); assay: Displacement of [3H]pirenzepine from recombinant human muscarinic M1 receptor at 1 uM after 60 mins by scintillation counting relative to control
T1 sequence (whole entry): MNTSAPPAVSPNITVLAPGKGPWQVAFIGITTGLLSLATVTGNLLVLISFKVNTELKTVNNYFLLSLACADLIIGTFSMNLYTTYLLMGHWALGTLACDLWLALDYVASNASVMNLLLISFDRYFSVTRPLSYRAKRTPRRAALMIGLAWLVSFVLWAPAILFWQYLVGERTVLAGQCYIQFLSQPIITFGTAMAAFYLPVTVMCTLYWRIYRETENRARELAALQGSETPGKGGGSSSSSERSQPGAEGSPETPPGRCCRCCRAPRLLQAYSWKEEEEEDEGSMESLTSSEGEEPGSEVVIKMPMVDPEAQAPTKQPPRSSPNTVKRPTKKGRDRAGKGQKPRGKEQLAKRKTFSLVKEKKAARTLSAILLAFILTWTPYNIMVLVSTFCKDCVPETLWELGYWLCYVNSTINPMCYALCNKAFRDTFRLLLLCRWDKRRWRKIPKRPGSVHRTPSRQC

[3] = biological target: Cytochrome P450 2D6 (Homo sapiens, UniProt P10635); assay: Induction of CYP2D6 (unknown origin) at 0.025 to 25 uM after 2 hrs by firefly luciferase-luminescence based P450-glo assay; assay type: ADME
Sequence of Cytochrome P450 2D6 (P10635 whole entry, canonical isoform): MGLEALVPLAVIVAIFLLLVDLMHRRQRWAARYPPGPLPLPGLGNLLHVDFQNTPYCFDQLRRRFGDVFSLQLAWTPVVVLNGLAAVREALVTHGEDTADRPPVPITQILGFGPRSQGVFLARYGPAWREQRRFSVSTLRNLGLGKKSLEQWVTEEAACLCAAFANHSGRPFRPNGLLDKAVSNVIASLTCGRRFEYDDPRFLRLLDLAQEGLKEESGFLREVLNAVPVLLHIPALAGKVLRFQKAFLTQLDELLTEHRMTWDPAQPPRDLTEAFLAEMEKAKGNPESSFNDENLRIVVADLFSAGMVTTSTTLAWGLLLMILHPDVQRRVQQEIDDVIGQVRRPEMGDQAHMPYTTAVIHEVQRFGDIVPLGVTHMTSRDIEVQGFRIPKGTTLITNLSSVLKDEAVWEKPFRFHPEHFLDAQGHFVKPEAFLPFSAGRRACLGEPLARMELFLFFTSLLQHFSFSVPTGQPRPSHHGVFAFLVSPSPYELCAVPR
Outline: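 Recombinant CYP3A4 or CYP2D6 incubated 2 h with test compound (0.025–25 μM final) and an isoform-specific luciferin derivative. Firefly luciferase then added, and luminescence is proportional to D-luciferin formed. Reference inhibitors: ketoconazole (CYP3A4) and quinidine (CYP2D6, 0.1–100 nM).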

[4] = biological target: 5-hydroxytryptamine receptor 7 (Homo sapiens, UniProt P34969); assay: Displacement of [3H]-5-CT from human 5HT7BR expressed in HEK293 cell membranes after 1 hr by microbeta counting method; outline: as §1
Sequence of 5-hydroxytryptamine receptor 7 (P34969 whole entry): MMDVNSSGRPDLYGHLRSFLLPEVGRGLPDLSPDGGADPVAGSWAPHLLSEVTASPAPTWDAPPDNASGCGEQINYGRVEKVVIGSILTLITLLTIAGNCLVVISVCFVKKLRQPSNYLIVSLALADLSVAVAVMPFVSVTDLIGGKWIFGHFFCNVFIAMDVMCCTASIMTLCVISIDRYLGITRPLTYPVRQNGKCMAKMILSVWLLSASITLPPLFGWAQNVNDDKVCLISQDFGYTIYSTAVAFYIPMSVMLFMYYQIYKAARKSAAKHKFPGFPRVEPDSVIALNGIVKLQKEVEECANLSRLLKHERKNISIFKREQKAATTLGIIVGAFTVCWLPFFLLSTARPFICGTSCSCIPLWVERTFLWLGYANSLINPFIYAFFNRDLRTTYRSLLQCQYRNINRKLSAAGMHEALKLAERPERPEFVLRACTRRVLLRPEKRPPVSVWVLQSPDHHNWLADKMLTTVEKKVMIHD

[5] = biological target: 5-hydroxytryptamine receptor 2A (Homo sapiens, UniProt P28223); assay: Displacement of [3H]-Ketanserin from human 5HT2AR expressed in CHO-K1 cell membranes after 1.5 hrs by microbeta counting method
Sequence of 5-hydroxytryptamine receptor 2A (P28223 whole entry): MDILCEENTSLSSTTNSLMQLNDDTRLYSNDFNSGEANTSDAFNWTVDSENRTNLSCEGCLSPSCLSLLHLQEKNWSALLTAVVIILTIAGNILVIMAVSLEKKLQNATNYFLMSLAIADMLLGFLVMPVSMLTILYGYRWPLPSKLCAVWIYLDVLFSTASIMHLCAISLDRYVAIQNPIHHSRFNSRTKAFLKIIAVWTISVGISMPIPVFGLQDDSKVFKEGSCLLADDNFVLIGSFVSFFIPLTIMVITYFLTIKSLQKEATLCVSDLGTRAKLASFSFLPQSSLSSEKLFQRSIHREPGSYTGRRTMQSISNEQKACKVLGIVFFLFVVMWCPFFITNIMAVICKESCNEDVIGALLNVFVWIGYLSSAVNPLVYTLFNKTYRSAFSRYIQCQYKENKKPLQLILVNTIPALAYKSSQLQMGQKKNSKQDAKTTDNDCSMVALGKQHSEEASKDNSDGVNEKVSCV
Outline: as §1, with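 “experiments.” for “experiments. Incubation 1 h 37 °C; 5-HT1A 1 h and 5-HT2A 1.5 h, room temperature.”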

[6] = biological target: T2, alpha-1 adrenergic receptor (Rattus norvegicus, UniProt P15823+P23944+P43140); assay: Displacement of [3H]prazosin from rat brain alpha-1 adrenergic receptor at 1 uM after 60 mins by scintillation counting relative to control; details: rat brain alpha-1 adrenergic receptor preparation, probe [3H]prazosin
T2 sequence (P15823 whole entry): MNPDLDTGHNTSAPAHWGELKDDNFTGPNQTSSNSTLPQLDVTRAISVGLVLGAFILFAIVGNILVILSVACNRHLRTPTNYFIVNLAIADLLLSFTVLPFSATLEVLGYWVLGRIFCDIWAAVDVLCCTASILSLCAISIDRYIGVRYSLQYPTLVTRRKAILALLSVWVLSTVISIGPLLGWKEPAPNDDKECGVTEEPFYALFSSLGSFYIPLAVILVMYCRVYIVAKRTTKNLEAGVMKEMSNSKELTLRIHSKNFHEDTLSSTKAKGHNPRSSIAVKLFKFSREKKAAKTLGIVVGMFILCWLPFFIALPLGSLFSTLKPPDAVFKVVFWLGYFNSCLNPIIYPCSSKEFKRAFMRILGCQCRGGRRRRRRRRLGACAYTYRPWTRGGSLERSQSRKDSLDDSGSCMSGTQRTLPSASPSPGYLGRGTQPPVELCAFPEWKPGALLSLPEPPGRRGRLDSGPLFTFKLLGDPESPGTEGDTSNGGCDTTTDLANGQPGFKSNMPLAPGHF
T2 sequence (P23944 whole entry): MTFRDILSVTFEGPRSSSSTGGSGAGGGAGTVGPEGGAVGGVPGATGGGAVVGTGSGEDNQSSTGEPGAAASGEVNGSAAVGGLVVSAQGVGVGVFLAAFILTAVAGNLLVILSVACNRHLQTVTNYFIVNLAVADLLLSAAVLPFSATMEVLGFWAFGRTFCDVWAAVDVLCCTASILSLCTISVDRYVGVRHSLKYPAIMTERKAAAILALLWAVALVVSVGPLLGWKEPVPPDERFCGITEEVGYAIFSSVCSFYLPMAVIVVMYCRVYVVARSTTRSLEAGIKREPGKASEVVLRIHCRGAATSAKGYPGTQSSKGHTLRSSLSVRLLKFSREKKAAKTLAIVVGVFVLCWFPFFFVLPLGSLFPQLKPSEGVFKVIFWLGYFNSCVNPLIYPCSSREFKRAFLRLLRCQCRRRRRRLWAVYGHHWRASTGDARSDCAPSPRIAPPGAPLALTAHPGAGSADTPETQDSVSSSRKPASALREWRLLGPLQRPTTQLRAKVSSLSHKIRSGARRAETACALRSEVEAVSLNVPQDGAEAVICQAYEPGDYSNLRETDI
T2 sequence (P43140 whole entry): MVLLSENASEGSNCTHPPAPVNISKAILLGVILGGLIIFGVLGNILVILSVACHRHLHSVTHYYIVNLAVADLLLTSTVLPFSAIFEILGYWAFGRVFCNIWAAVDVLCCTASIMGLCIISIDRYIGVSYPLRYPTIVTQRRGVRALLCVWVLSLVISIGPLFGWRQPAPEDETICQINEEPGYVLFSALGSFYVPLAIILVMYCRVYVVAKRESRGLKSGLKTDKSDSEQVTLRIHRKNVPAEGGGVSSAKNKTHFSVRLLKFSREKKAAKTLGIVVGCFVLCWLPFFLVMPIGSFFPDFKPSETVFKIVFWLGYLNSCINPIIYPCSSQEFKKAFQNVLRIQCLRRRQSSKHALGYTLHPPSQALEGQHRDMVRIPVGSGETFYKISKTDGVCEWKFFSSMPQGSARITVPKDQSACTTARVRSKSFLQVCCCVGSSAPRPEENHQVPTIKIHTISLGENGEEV

Sequence of D(2) dopamine receptor (P14416 whole entry): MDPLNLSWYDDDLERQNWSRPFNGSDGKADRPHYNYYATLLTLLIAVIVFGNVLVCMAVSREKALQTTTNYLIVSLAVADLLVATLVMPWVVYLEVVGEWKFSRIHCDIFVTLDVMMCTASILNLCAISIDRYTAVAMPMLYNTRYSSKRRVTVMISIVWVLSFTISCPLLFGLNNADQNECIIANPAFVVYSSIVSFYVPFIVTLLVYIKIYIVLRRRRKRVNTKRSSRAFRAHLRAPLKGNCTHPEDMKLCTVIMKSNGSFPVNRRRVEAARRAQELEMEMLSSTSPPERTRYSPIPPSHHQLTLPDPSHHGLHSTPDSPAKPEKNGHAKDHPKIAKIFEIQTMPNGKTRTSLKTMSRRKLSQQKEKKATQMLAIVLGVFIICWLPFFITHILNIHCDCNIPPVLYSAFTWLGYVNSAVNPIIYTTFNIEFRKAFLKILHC

Ki [1]: 3.48 µM
inhibition [2]: 3%
Activity [3]: Active
Ki [4]: 12.3 µM
Ki [5]: 0.441 µM
inhibition at 1 h, 1 µM [6]: 0.2%
SMILES: CCc1nc2c(N3CCNCC3)ccnc2n1Cc1cccc(F)c1
